The values that follow come from PubChem BioAssay.

Active and inactive are the calls of the source.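 The calls were made as follows, unless noted: active = viability loss from added drug above about 55%, and viability with drug at most 40%, in both replicates (limit read from the data, passing the limit was not always enough); inconclusive = both conditions met in only one replicate; inactive = neither replicate meets both conditions.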

For orientation: viability means a read-out of living cells in per cent, often relative to untreated cells. One may read the inhibition as the relative decrease from the control value, in per cent.

Test [1] is described as follows: Her2 expression decrease, cell viability multiplex – SKBR3 breast tumor cells, AlphaScreen, ATP viability, primary screen (AID 461;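 active = Her2 level under about 52% in both replicate screens, with viability over 70% of control, limit read from the data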;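 as to Her2 level: lower value means less Her2 protein in the cells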;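 as to viability: percent of carrier control wells set as 100% viability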). As to conditions: SKBR3 Her2 protein level, 18-24 h, measured here: SKBR3 viability, ATP luminescence, at 10 µM. In general terms: Bead proximity is the source of the signal in Alpha formats.
The target of test [2] is Receptor tyrosine-protein kinase erbB-2 (Homo sapiens) (UniProt P04626). The test is described as above. The note with it: 18-24 h, at 10 µM, stronger effect = lower value.
Chain of Receptor tyrosine-protein kinase erbB-2 (Homo sapiens) (P04626 whole entry, looked up): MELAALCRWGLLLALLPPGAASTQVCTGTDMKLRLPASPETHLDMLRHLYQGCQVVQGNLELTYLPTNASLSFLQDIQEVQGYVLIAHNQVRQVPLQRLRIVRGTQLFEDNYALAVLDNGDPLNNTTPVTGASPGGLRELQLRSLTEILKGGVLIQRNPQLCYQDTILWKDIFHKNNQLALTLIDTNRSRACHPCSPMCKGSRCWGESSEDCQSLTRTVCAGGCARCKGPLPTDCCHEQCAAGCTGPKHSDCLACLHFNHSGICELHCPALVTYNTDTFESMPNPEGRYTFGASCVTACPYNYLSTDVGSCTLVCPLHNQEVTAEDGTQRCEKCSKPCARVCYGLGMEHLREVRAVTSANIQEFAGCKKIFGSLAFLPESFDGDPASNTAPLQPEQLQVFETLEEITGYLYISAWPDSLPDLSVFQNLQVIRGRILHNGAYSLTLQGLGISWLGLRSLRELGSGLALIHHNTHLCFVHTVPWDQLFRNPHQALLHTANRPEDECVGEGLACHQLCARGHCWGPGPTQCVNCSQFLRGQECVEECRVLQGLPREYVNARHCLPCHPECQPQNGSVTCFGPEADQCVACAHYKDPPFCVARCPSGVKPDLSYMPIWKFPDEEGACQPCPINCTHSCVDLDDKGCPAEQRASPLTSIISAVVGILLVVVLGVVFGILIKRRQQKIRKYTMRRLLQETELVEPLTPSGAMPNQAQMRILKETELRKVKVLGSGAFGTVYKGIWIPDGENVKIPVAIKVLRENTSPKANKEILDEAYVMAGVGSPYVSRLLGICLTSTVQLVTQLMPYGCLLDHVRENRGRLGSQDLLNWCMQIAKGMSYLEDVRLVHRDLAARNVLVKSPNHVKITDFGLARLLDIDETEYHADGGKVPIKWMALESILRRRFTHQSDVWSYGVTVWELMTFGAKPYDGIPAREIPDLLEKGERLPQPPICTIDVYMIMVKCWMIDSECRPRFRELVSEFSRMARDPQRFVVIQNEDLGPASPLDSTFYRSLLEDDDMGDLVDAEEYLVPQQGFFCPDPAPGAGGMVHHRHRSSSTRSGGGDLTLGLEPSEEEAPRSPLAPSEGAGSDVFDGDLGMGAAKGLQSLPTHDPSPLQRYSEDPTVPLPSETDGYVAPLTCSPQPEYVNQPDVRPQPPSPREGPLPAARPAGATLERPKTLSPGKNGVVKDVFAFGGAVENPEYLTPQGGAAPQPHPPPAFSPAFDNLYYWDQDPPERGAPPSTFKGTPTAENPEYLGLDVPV
Test [3] can be described thus: reduced viability of SK-BR-3 breast cancer cells – cell-based, 24 h, human, pilot screen (AID 572;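 active = viability at or below 10% of carrier control in both of two separate runs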;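 also: compound exposure lasted between 18 and 24 h rather than exactly 24 h; 100% = carrier-treated control wells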). The note with it: SK-BR-3 viability, CellTiter-Glo luminescence, at 10 µM, stronger effect = lower value. In general terms: ATP-based viability assays read luminescence as a measure of living cells.
A short description of test [4]: HUVEC growth inhibition – cell-based, human, primary screen (AID 575;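 active = viability at or below 30% in both replicate assays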;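 also: 100% = median of untreated cell wells with 0.1% DMSO on each plate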). As to conditions: HUVEC proliferation, CellTiter-Glo luminescence, 72 h; at 10 µM; stronger effect = lower value. In a few lines:
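Assay system: primary human umbilical vein endothelial cells / Buffer or medium: endothelial basal medium with 2% FBS plus growth supplements / Compound dosing: one dose, 10 µM final, 0.1% DMSO / Timing: 72 h treatment at 37 °C / Signal: CTG luminescence / Benchmarks: 32 DMSO-only cell-control wells (high), 32 MePR drug-control wells (low) per plate / Plate: collagen-coated 384-well format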

Test [5] can be described thus: H69AR cell proliferation blockers – human, duplicate replicates, primary screen (AID 580;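 active = viability at or under a set limit in both replicates, limit being median viability minus 3 SD, cut at about 48% in these data, passing the limit was not always enough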;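 also: 100% = mean luminescence of untreated wells and 0% = no signal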). The note with it: H69AR lung tumor cells viability, ATP luminescence, 72 h; at 10 µM; stronger effect = lower value.
Test [6] can be described thus: MRP1 drug-resistance reversers in H69AR cells – cell-based, doxorubicin co-treatment, pilot screen (AID 601). As to conditions: CellTiter-Glo, 72 h, at 10 µM; for differential viability (reversal): stronger effect = higher value.
Test [7] is described as follows: yeast transport mutant growth inhibition pilot in 384-well plates, post-Golgi transport modulator project (AID 636; in the data active = inhibition above about 31%). As to conditions: absorbance 615 nm, about 18 h, stronger effect = higher value.
Test [8] is described as follows: growth suppression of yeast trafficking mutant, preliminary HTS, modulators of trafficking downstream of Golgi apparatus project, 1536-format plate, OD 615 nm (AID 637; in the data active = inhibition above about 30%). As to conditions: yeast transport mutant growth, absorbance 615 nm, 18 h; stronger effect = higher value.
Setting [9] is: H69AR cells + 2 uM doxorubicin, measured here: viability with 2 uM doxorubicin, stronger effect = lower value.
Setting [10] is: H69AR cells, compound alone cytotoxicity.

In the case of `Cc1cccc(C2c3c(n(C)c(=O)n(C)c3=O)N=C3c4ccccc4C(=O)C32)c1` (stereo not given), the viability in test [1] was 101%; in test [3], 101% (inactive); in test [4], 43.8% (inactive); in test [5], 24.3% (active); in test [6] (setting [9]), 34%; in test [6] (setting [10]), 24.3%. In addition, the Her2 level in test [2] was 82.5% (inactive). In addition, the differential viability (reversal) in test [6] (H69AR cells + 2 uM doxorubicin) is -9.63% (inactive). In addition, the inhibition in test [7] is -7.47% (inactive); in test [8], 0.32% (inactive).
With `CCOC(=O)CNC(=O)CSc1ncnc2c1cnn2Cc1ccccc1`, the viability in test [1] is 96%; in test [3], 96% (inactive); in test [4], 54.5% (inactive); in test [5] it was 100% (inactive); in test [6] (setting [9]) it was 90.1%; in test [6] (setting [10]), 100%. Moreover, the Her2 level in test [2] was 82.5% (inactive). Also, in test [6] (H69AR cells + 2 uM doxorubicin), the differential viability (reversal) was 10.3% (inactive). For the same compound, the inhibition in test [7] is -5.84% (inactive); in test [8] it was -6.56% (inactive).
With `Cc1nc(CCNC(=O)c2ccccc2)cs1`, the viability was 92.5% in test [1]; 92.5% (inactive) in test [3]; 106% (inactive) in test [4]; 98.5% (inactive) in test [5]; 90.6% in test [6] (setting [9]); 98.5% in test [6] (setting [10]). Besides, the Her2 level in test [2] is 95% (inactive). Besides, the differential viability (reversal) in test [6] (H69AR cells + 2 uM doxorubicin) was 7.85% (inactive). Further, the figures for the inhibition in test [7] and in test [8] were 0.27% (inactive) and 4.03% (inactive), respectively.
`Cc1cccc(N=C2NC(=O)CS2)c1C`: the viability in test [1] is 108%; in test [3], 108% (inactive); in test [4] it was 87.1% (inactive); in test [5], 91.9% (inactive); in test [6] (setting [9]), 88.3%; in test [6] (setting [10]), 91.9%. Besides, the Her2 level in test [2] is 80% (inactive). In addition, the differential viability (reversal) in test [6] (H69AR cells + 2 uM doxorubicin) is 3.6% (inactive). Also, the results for the inhibition in test [7] and in test [8] were 0.4% (inactive) and -0.81% (inactive), respectively.
With `COc1ccc(C(CNC(=O)CN2C(=O)NC3(CC(C)CC(C)(C)C3)C2=O)N2CCOCC2)cc1` (stereo not given), the viability in test [1] was 94.5%; in test [3] it was 94.5% (inactive); in test [4], 90.4% (inactive); in test [5] it was 90.5% (inactive); in test [6] (setting [9]), 88.7%; in test [6] (setting [10]) it was 90.5%. Besides, the Her2 level in test [2] was 108% (inactive). For the same compound, the differential viability (reversal) in test [6] (H69AR cells + 2 uM doxorubicin) is 1.81% (inactive). The inhibition was -5.73% (inactive) in test [7] and -2.62% (inactive) in test [8].
In the case of `COC(=O)c1cc(Br)c(=O)n(CCN2CCOCC2)c1`, the viability in test [1] is 102%; in test [3], 102% (inactive); in test [4], 81.5% (inactive); in test [5], 96.2% (inactive); in test [6] (setting [9]) it was 82.8%; in test [6] (setting [10]) it was 96.2%. For the same compound, in test [2], the Her2 level was 87% (inactive). Besides, the differential viability (reversal) in test [6] (H69AR cells + 2 uM doxorubicin) is 13.5% (inactive). Moreover, the figures for the inhibition in test [7] and in test [8] were -4.27% (inactive) and -0.49% (inactive), respectively.
As to `O=C(Cn1nc(-c2ccc3c(c2)OCCO3)ccc1=O)Nc1ccc(N2CCOCC2)cc1`, the viability in test [1] is 94%; in test [3], 94% (inactive); in test [4], 112% (inactive); in test [5], 110% (inactive); in test [6] (setting [9]) it was 93.2%; in test [6] (setting [10]) it was 110%. Besides, the Her2 level in test [2] is 108% (inactive). Moreover, the differential viability (reversal) in test [6] (H69AR cells + 2 uM doxorubicin) was 16.4% (inactive). Further, the inhibition in test [7] was -3.03% (inactive); in test [8], 0.17% (inactive).
On to `CC1(C)CC(=O)C=C(Nc2ccc(F)cc2)C1`, for which the viability is 102% in test [1]; 102% (inactive) in test [3]; 90.5% (inactive) in test [4]; 96.5% (inactive) in test [5]; 90.1% in test [6] (setting [9]); 96.5% in test [6] (setting [10]). In addition, in test [2], the Her2 level was 95% (inactive). Further, in test [6] (H69AR cells + 2 uM doxorubicin), the differential viability (reversal) is 6.35% (inactive). Further, the inhibition in test [7] is -0.39% (inactive); in test [8] it was -3.64% (inactive).
As for `CCc1nnc(NC(=O)c2ccc(COc3ccc(C)cc3)o2)s1`, the viability in test [1] is 104%; in test [3] it was 104% (inactive); in test [4], 99.5% (inactive); in test [5], 106% (inactive); in test [6] (setting [9]), 111%; in test [6] (setting [10]), 106%. In addition, in test [2], the Her2 level is 93.5% (inactive). Moreover, the differential viability (reversal) in test [6] (H69AR cells + 2 uM doxorubicin) is -4.93% (inactive). In addition, the inhibition in test [7] was -3.01% (inactive); in test [8], -3.17% (inactive).
As to `Cc1ccc(OC(=O)CCc2c(C)nc3ncnn3c2C)cc1`, the viability in test [1] is 102%; in test [3] it was 102% (inactive); in test [4], 95.9% (inactive); in test [5], 87.1% (inactive); in test [6] (setting [9]), 81.7%; in test [6] (setting [10]), 87.1%. The Her2 level in test [2] was 96.5% (inactive). In test [6] (H69AR cells + 2 uM doxorubicin), the differential viability (reversal) is 5.46% (inactive). Further, the inhibition is 3.29% (inactive) in test [7] and -9.09% (inactive) in test [8].
For the compound `COc1ccc(Cl)cc1NC(=O)c1oc(C)nc1C`, the viability in test [1] was 91%; in test [3] it was 91% (inactive); in test [4], 91% (inactive); in test [5], 90.1% (inactive); in test [6] (setting [9]) it was 92.3%; in test [6] (setting [10]), 90.1%. The Her2 level in test [2] was 71.5% (inactive). Besides, the differential viability (reversal) in test [6] (H69AR cells + 2 uM doxorubicin) is -2.13% (inactive). Moreover, the inhibition is -5.95% (inactive) in test [7] and 6.5% (inactive) in test [8].
On to `CC1=C(C(=O)NC2CCCC(C)C2C)C2(CCCCC2)OC1=O` (stereo not given), for which the viability in test [1] is 118%; in test [3], 118% (inactive); in test [4] it was 97.6% (inactive); in test [5], 95.8% (inactive); in test [6] (setting [9]) it was 87.7%; in test [6] (setting [10]) it was 95.8%. For the same compound, the Her2 level in test [2] is 100% (inactive). Besides, the differential viability (reversal) in test [6] (H69AR cells + 2 uM doxorubicin) is 8.08% (inactive). The figures for the inhibition in test [7] and in test [8] were -0.27% (inactive) and 3.67% (inactive), respectively.
Turning to `Cc1ccc(C2c3sc(=O)[nH]c3SC3C(=O)NC(=O)C32)cc1` (stereo not given), the viability in test [1] is 94%; in test [3] it was 94% (inactive); in test [4], 111% (inactive); in test [5], 105% (inactive); in test [6] (setting [9]) it was 99.2%; in test [6] (setting [10]) it was 105%. The Her2 level in test [2] is 87% (inactive). For the same compound, in test [6] (H69AR cells + 2 uM doxorubicin), the differential viability (reversal) is 6.17% (inactive). For the same compound, the inhibition was -5.62% (inactive) in test [7] and -4.29% (inactive) in test [8].
As to `CCCn1c(NCc2ccc3c(c2)OCO3)nc2ccccc21`, the viability in test [1] is 94%; in test [3], 94% (inactive); in test [4], 80.1% (inactive); in test [5], 97.2% (inactive); in test [6] (setting [9]), 84.9%; in test [6] (setting [10]), 97.2%. Moreover, the Her2 level in test [2] was 85% (inactive). Further, the differential viability (reversal) in test [6] (H69AR cells + 2 uM doxorubicin) was 12.3% (inactive). Moreover, the inhibition is -5.6% (inactive) in test [7] and -1.13% (inactive) in test [8].
Turning to `Cn1nnnc1SCC(=O)NC1CCCCC1`, the viability in test [1] was 77.5%; in test [3] it was 77.5% (inactive); in test [4], 108% (inactive); in test [5], 96.1% (inactive); in test [6] (setting [9]), 97.2%; in test [6] (setting [10]) it was 96.1%. Besides, in test [2], the Her2 level is 77% (inactive). Besides, the differential viability (reversal) in test [6] (H69AR cells + 2 uM doxorubicin) is -1.11% (inactive). The inhibition in test [7] was -5.95% (inactive); in test [8], -2.62% (inactive).
For `COc1cccc(CNC(=O)CCn2c(=O)oc3ccccc32)c1`, the viability was 77.5% in test [1]; 77.5% (inactive) in test [3]; 94.7% (inactive) in test [4]; 86.4% (inactive) in test [5]; 89.4% in test [6] (setting [9]); 86.4% in test [6] (setting [10]). The Her2 level in test [2] is 94.5% (inactive). Further, in test [6] (H69AR cells + 2 uM doxorubicin), the differential viability (reversal) was -3.03% (inactive). For the same compound, the inhibition in test [7] was -5.92% (inactive); in test [8], -1.82% (inactive).
